Test results taken from ChEMBL document CHEMBL1926588, “Sulfur and selenium derivatives of quinazoline and pyrido[2,3-d]pyrimidine: synthesis and study of their potential cytotoxic activity in vitro” (Eur J Med Chem, 2012).

Assays:
MCF7 [1] = assay: Induction of apoptosis in human MCF7 cells assessed as cell death at 10 uM after 4 hrs by TUNEL analysis (reference value: 5.85 +/- 5.21%); assay type: functional
MCF7 [2] = assay: Cell cycle arrest in human MCF7 cells assessed as accumulation at subG1 phase at 15 uM after 4 hrs by propidium iodide staining-based flow cytometric analysis (reference value: 5.90 +/- 1.36%); assay type: functional
MCF7 [3] = assay: Cell cycle arrest in human MCF7 cells assessed as accumulation at S phase at 15 uM after 24 hrs by propidium iodide staining-based flow cytometric analysis (reference value: 12.39 +/- 1.54%); assay type: functional
MCF7 [4] = assay: Induction of apoptosis in human MCF7 cells assessed as cell death at 1 uM after 24 hrs by TUNEL analysis (reference value: 6.12 +/- 1.61%); assay type: functional
MCF7 [5] = assay: Induction of apoptosis in human MCF7 cells assessed as cell death at 5 uM after 24 hrs by TUNEL analysis (reference value: 9.28 +/- 1.71%); assay type: functional
MCF7 [6] = assay: Cell cycle arrest in human MCF7 cells assessed as accumulation at G0/G1 phase at 15 uM after 12 hrs by propidium iodide staining-based flow cytometric analysis (reference value: 57.34 +/- 1.64%); assay type: functional
MCF7 [7] = assay: Cell cycle arrest in human MCF7 cells assessed as accumulation at G2/M phase at 15 uM after 24 hrs by propidium iodide staining-based flow cytometric analysis (reference value: 32.37 +/- 7.73%); assay type: functional
MCF7 [8] = assay: Cell cycle arrest in human MCF7 cells assessed as accumulation at G2/M phase at 15 uM after 4 hrs by propidium iodide staining-based flow cytometric analysis (reference value: 21.60 +/- 5.37%); assay type: functional
MCF7 [9] = assay: Induction of apoptosis in human MCF7 cells assessed as cell death at 10 uM after 24 hrs by TUNEL analysis (reference value: 9.82 +/- 2.62%); assay type: functional
MCF7 [10] = assay: Cell cycle arrest in human MCF7 cells assessed as accumulation at G0/G1 phase at 15 uM after 4 hrs by propidium iodide staining-based flow cytometric analysis (reference value: 49.38 +/- 4.74%); assay type: functional
MCF7 [11] = assay: Induction of apoptosis in human MCF7 cells assessed as cell death at 10 uM by TUNEL analysis; assay type: functional, cell-based; details: TDE = time-dependent effect
[12] = Permeability of the compound across human Caco2 cells; assay type: ADME, cell-based; details: Caco-2, read-out: permeability
MCF7 [13] = assay: Induction of apoptosis in human MCF7 cells assessed as cell death at 20 uM after 24 hrs by TUNEL analysis relative to control; assay type: functional
[14] = Cytotoxicity against human 184B5 cells after 72 hrs by MTT assay; assay type: cell-based; details: for GI50 at 72 h: 184B5 cells; for LC50 / TGI: 184b5, 72 h
In short: (§1)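 MTT read-out after 72 h exposure at 37 °C in humidified 5% CO2, with five concentrations between 0.01 and 100. GI50 is 50% growth reduction versus untreated controls, TGI is complete growth inhibition, and LC50 is the concentration killing 50% of cells. Minimum three independent experiments.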

MCF7 [15] = assay: Induction of apoptosis in human MCF7 cells assessed as cell death at 10 uM after 48 hrs by TUNEL analysis (reference value: 4.23 +/- 1.99%); assay type: functional
CCRF-CEM = assay: Cytotoxicity against human CCRF-CEM cells after 72 hrs by MTT assay; assay type: functional; details: for CC50: read-out: LC50 (the source's name); in short: as §1
MCF7 [16] = assay: Cell cycle arrest in human MCF7 cells assessed as accumulation at subG1 phase at 15 uM after 24 hrs by propidium iodide staining-based flow cytometric analysis (reference value: 2.93 +/- 0.54%); assay type: functional
MCF7 [17] = assay: Induction of apoptosis in human MCF7 cells assessed as cell death at 10 uM after 12 hrs by TUNEL analysis (reference value: 6.02 +/- 0.85%); assay type: functional
MCF7 [18] = assay: Cytotoxicity against human MCF7 cells after 72 hrs by MTT assay; assay type: functional; details: MCF7, 72 h; in short: as §1
MCF7 [19] = assay: Induction of apoptosis in human MCF7 cells assessed as cell death at 5 uM after 24 hrs by TUNEL analysis relative to control; assay type: functional
MCF7 [20] = assay: Cell cycle arrest in human MCF7 cells assessed as accumulation at S phase at 15 uM after 12 hrs by propidium iodide staining-based flow cytometric analysis (reference value: 17.07 +/- 4.00%); assay type: functional
MCF7 [21] = assay: Cell cycle arrest in human MCF7 cells assessed as accumulation at G0/G1 phase at 15 uM after 24 hrs by propidium iodide staining-based flow cytometric analysis (reference value: 51.83 +/- 5.64%); assay type: functional
MCF7 [22] = assay: Cell cycle arrest in human MCF7 cells assessed as accumulation at subG1 phase at 15 uM after 12 hrs by propidium iodide staining-based flow cytometric analysis (reference value: 2.17 +/- 0.24%); assay type: functional
MCF7 [23] = assay: Induction of apoptosis in human MCF7 cells assessed as cell death at 20 uM after 24 hrs by TUNEL analysis (reference value: 9.56 +/- 1.38%); assay type: functional
MCF7 [24] = assay: Cell cycle arrest in human MCF7 cells assessed as accumulation at G2/M phase at 15 uM after 12 hrs by propidium iodide staining-based flow cytometric analysis (reference value: 22.11 +/- 3.86%); assay type: functional
HT-29 = assay: Cytotoxicity against human HT-29 cells after 72 hrs by MTT assay; assay type: functional; details: HT-29, 72 h; for CC50: read-out: LC50 (the source's name); in short: as §1
MCF7 [25] = assay: Cell cycle arrest in human MCF7 cells assessed as accumulation at S phase at 15 uM after 4 hrs by propidium iodide staining-based flow cytometric analysis (reference value: 19.09 +/- 4.54%); assay type: functional
MCF7 [26] = assay: Induction of apoptosis in human MCF7 cells assessed as cell death at 15 uM after 24 hrs by TUNEL analysis (reference value: 5.13 +/- 4.32%); assay type: functional
[27] = Cytotoxicity against human HTB-54 cells after 72 hrs by MTT assay; assay type: functional; details: HTB-54, 72 h; for CC50: read-out: LC50 (the source's name); in short: as §1
MCF7 [28] = assay: Selectivity ratio of GI50 for human 184B5 cells to GI50 for human MCF7 cells
In short: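 Selectivity ratio is GI50 on non-tumoral 184B5 mammary cells divided by GI50 on MCF-7. Both come from the 72 h MTT assay. Ratio 3–6 means moderate selectivity, >6 high, and otherwise non-selective.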

[29] = Cytotoxicity against human BEAS2B cells after 72 hrs by MTT assay; assay type: cell-based, BEAS-2B; details: for GI50 at 72 h: BEAS2B cells; for LC50 / TGI: beas-2b, 72 h; in short: as §1

Row | Compound | Activity (MCF7 [1]) | Activity (MCF7 [2]) | Activity (MCF7 [3]) | Activity (MCF7 [4]) | Activity (MCF7 [5]) | GI50 at 72 h [14] | LC50 [14] | TGI [14] | GI50 (CCRF-CEM) | TGI (CCRF-CEM) | CC50 (CCRF-CEM) | GI50 (MCF7 [18]) | LC50 (MCF7 [18]) | TGI (MCF7 [18]) | GI50 (HT-29) | TGI (HT-29) | CC50 (HT-29) | GI50 [27] | TGI [27] | CC50 [27] | further results
1 | [SeH]c1nc([SeH])c2ccccc2n1 | 6.01% | 3.98% | 15.75% | 2.76% | 16.32% | 0.49 µM | 6.63 µM | 2.5 µM | 2.99 µM | 6.01 µM | 9.03 µM | 2.92 µM | > 100 µM | 22.9 µM | 8.98 µM | 45.2 µM | 87.9 µM | 5.98 µM | 65.9 µM | > 100 µM | Activity (MCF7 [6]): 56.21%; Activity (MCF7 [7]): 34.67%; Activity (MCF7 [8]): 21.21%; Activity (MCF7 [9]): 27.29%; Activity (MCF7 [10]): 52.09%; Activity (MCF7 [11]): tde; Papp [12]: 4.67 ×10⁻⁶ cm/s; fold change (FC) (MCF7 [13]): 9; Activity (MCF7 [15]): 58.31%; Activity (MCF7 [16]): 3.46%; Activity (MCF7 [17]): 12.26%; fold change (FC) (MCF7 [19]): 1.7; Activity (MCF7 [20]): 18.36%; Activity (MCF7 [21]): 47.77%; Activity (MCF7 [22]): 2.37%; Activity (MCF7 [23]): 87.55%; Activity (MCF7 [24]): 25.63%; Activity (MCF7 [25]): 23.29%; Activity (MCF7 [26]): 76.82%
2 | C[Se]c1nc([Se]C)c2ccccc2n1 |  |  |  |  |  | 71.5 µM | > 100 µM | > 100 µM | 31.2 µM | 54.9 µM | 78.5 µM | 5.97 µM | > 100 µM | 50.7 µM | 7.46 µM | 33.8 µM | 76.8 µM | 26.6 µM | 84.2 µM | > 100 µM | RatioGI50 (MCF7 [28]): 12
3 | CCCCC[Se]c1nc(NCc2ccccc2)c2ccccc2n1 | 8.11% | 4.42% | 12.2% | 3.84% | 14.37% | 70.9 µM | > 100 µM | > 100 µM | 34.5 µM | 72.5 µM | > 100 µM | 0.05 µM | 99.4 µM | 47.1 µM | 72.7 µM | > 100 µM | > 100 µM | 37.7 µM | 81.1 µM | > 100 µM | Activity (MCF7 [6]): 55.3%; Activity (MCF7 [7]): 34.79%; Activity (MCF7 [8]): 28.5%; Activity (MCF7 [9]): 30.13%; Activity (MCF7 [10]): 46.24%; Papp [12]: 5.6 ×10⁻⁶ cm/s; RatioGI50 (MCF7 [28]): 1418; Activity (MCF7 [15]): 14.91%; Activity (MCF7 [16]): 3.28%; Activity (MCF7 [17]): 13.39%; GI50 at 72 h [29]: 44.1 µM; LC50 [29]: > 100 µM; TGI [29]: > 100 µM; Activity (MCF7 [20]): 17.01%; Activity (MCF7 [21]): 46.97%; Activity (MCF7 [22]): 2.13%; Activity (MCF7 [23]): 30.95%; Activity (MCF7 [24]): 25.83%; Activity (MCF7 [25]): 16.66%; Activity (MCF7 [26]): 24.88%
4 | CC[C@@]1(O)C(=O)OCc2c1cc1n(c2=O)Cc2cc3ccccc3nc2-1 [CAMPTOTHECIN] | 6.71% | 5.39% | 15.27% | 17.42% | 13.42% |  |  |  |  |  |  |  |  |  |  |  |  |  |  |  | Activity (MCF7 [6]): 59.5%; Activity (MCF7 [7]): 20.25%; Activity (MCF7 [8]): 23.38%; Activity (MCF7 [9]): 18.67%; Activity (MCF7 [10]): 47.24%; Activity (MCF7 [15]): 46.12%; Activity (MCF7 [16]): 3.05%; Activity (MCF7 [17]): 11.36%; Activity (MCF7 [20]): 16.24%; Activity (MCF7 [21]): 58.52%; Activity (MCF7 [22]): 3.06%; Activity (MCF7 [23]): 17.59%; Activity (MCF7 [24]): 20.21%; Activity (MCF7 [25]): 18.36%; Activity (MCF7 [26]): 21.21%
5 | CCCCCSc1nc(O)c2ccccc2n1 |  |  |  |  |  | > 100 µM | > 100 µM | > 100 µM | 52.1 µM | 86 µM | > 100 µM | 7.82 µM | > 100 µM | 81.4 µM | 74.6 µM | > 100 µM | > 100 µM | 30.4 µM | > 100 µM | > 100 µM | RatioGI50 (MCF7 [28]): >12; GI50 at 72 h [29]: 51.4 µM; LC50 [29]: > 100 µM; TGI [29]: > 100 µM
6 | CSc1ccc(CNc2nc(SC)nc3ncccc23)cc1 | 5.26% | 3.88% | 11.04% | 3.4% | 13.7% | 0.19 µM | 5.64 µM | 1.14 µM | 5.35 µM | 16.8 µM | 59 µM | 0.05 µM | 9.13 µM | 4.37 µM | 4.32 µM | 7.03 µM | 8.75 µM | 3.28 µM | 14.8 µM | 63.6 µM | Activity (MCF7 [6]): 55.42%; Activity (MCF7 [7]): 30.2%; Activity (MCF7 [8]): 23.88%; Activity (MCF7 [9]): 25.95%; Activity (MCF7 [10]): 50.42%; Papp [12]: 4.4 ×10⁻⁶ cm/s; Activity (MCF7 [15]): 11.66%; Activity (MCF7 [16]): 2.97%; Activity (MCF7 [17]): 11.51%; GI50 at 72 h [29]: 0.6 µM; LC50 [29]: 8.47 µM; TGI [29]: 3.77 µM; Activity (MCF7 [20]): 19.35%; Activity (MCF7 [21]): 52.91%; Activity (MCF7 [22]): 2.24%; Activity (MCF7 [23]): 22.63%; Activity (MCF7 [24]): 22.99%; Activity (MCF7 [25]): 18.02%; Activity (MCF7 [26]): 23.95%
